Experimental data gathered from unrelated publications.
Lines come from different studies, so protocols differ.
CNR2: Cannabinoid receptor 2 (CNR2, Homo sapiens, UniProt P34972)
LIMK2: LIM domain kinase 2 (LIMK2, Homo sapiens, UniProt P53671)

CCOC(=O)C(CC)(CCCSCCOCCOCCOCCNC(=O)OC(C)(C)C)NC(=O)c1ccc(C2CC2)c(Cc2ccc(F)cc2)n1 (stereo not shown)
Emax (CNR2; cAMP, agonist): 91%

Nc1ncc(-c2nc(N3CCOCC3)nc(N3CCOCC3)n2)c(C(F)F)n1
remaining binding (Membrane-associated tyrosine- and threonine-specific cdc2-inhibitory kinase (PKMYT1, Homo sapiens, UniProt Q99640); binding, competition with immobilised ligand; 10 µM): 98%

CCN(CC)CCCC[C@H](NC(=O)[C@H](CC(C)C)NC(=O)[C@H](C)NC(=O)[C@H](Cc1ccccc1)NC(=O)c1ccc(C(C)(C)C)cc1)C(=O)N[C@@H](CO)C(=O)OC
ΔTm (Bromodomain-containing protein 9 (BRD9, Homo sapiens, UniProt Q9H8M2); thermal stability, DSF; 25 µM): 0.23 °C

COc1ccc(S(=O)(=O)N(CC(=O)NO)CC(C)C)cc1
inhibition (72 kDa type IV collagenase (MMP2, Homo sapiens, UniProt P08253); enzyme activity, inhibitor; 1 µM): 100%

CCOC(=O)[C@](CC)(CCC[S+]([O-])CCOCCOCCNC(=O)OC(C)(C)C)NC(=O)c1ccc(C2CC2)c(Cc2ccc(F)cc2)n1 (stereo partly shown)
Emax (CNR2; cAMP, agonist): 93%

Cc1nn(C)cc1-c1nc2c(N3CCN(Cc4ccc(Cl)cc4)CC3)c(Cl)cnc2[nH]1
remaining binding (Serine/threonine-protein kinase 35 (STK35, Homo sapiens, UniProt Q8TDR2); binding, competition with immobilised ligand; 1 µM): 75%

O=C(N1CCCCC1Cc1ccccc1)n1cc(-c2ccc(-c3ccccc3)cc2)nn1 (stereo not shown)
kinact (Diacylglycerol lipase-alpha (Mus musculus, UniProt Q6WQJ1); enzyme activity, inhibitor): 0.00133 s⁻¹

C#Cc1n[nH]c2c(-c3cn([C@@H](C)c4ccccn4)c(=O)[nH]c3=O)cc(F)cc12
inhibition (Serine/threonine-protein kinase haspin (HASPIN, Homo sapiens, UniProt Q8TF76); enzyme activity, inhibitor; 0.1 µM): 4.5%

Nc1ccc2cccc(O)c2n1
ΔTm (Methionyl-tRNA synthetase, putative (Trypanosoma brucei brucei, UniProt Q38C91); thermal stability, DSF; 800 µM): 1.8 °C

Cn1cc(-c2cccc(N3CCc4c(sc5c4CC(C)(C)C5)C3=O)c2CO)cc(Nc2ccncn2)c1=O
inhibition (LIMK2; enzyme activity, inhibitor; 1 µM): 6%

O=C(O)C(F)(F)C(F)(F)C(F)(F)C(F)(F)C(F)(F)C(F)(F)C(F)(F)F
Km (Solute carrier family 22 member 12 (SLC22A12, Homo sapiens, UniProt Q96S37); transporter uptake, substrate): 820 µM

Cn1cc(-c2cc(F)cc(N3CCn4c(cc5c4CCCC5)C3=O)c2CO)cc(Nc2ccc(N3CCN(C4COC4)CC3)cn2)c1=O
inhibition (LIMK2; enzyme activity, inhibitor; 0.1 µM): -3%

COc1ncccc1-c1cnn2ccc(N3CCN(C(=O)OC(C)C)CC3)nc12
remaining binding (Epithelial discoidin domain-containing receptor 1 (DDR1, Homo sapiens, UniProt Q08345); binding, competition with immobilised ligand; 1 µM): 100%
